Experimental data: ChEMBL document CHEMBL1667836, “Synthesis of egonol derivatives and their antimicrobial activities” (2011)
≈ marks a conversion by molar mass, not a printed value. Calls of active or inactive are those of the source. The calls are words filed in the database; no cut-off is given here.

How the values were obtained:
Assay type in all cases: functional
[1] = test system: Candida albicans; assay: Antimicrobial activity against Candida albicans ATCC 10231 by MHB method
In short: (§1)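 Broth-based MIC assay in Mueller Hinton broth. Test compounds were supplied from stock solutions in DMSO. The read-out was the minimum inhibitory concentration determined for each compound against each strain.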

[2] = test system: Bacillus subtilis; assay: Antimicrobial activity against Bacillus subtilis ATCC 6633 by MHB method; in short: as §1
[3] = test system: Escherichia coli; assay: Antimicrobial activity against Escherichia coli ATCC 8739 by MHB method; in short: as §1
[4] = test system: Staphylococcus aureus; assay: Antimicrobial activity against Staphylococcus aureus ATCC 29213 by MHB method; in short: as §1

| Structure (SMILES) | MIC [1] | MIC [2] | MIC [3] | MIC [4] |
| --- | --- | --- | --- | --- |
| COc1ccc(-c2cc3cc(CCCOC(=O)CCl)cc(OC)c3o2)cc1OC | 200 µg/mL (≈ 477 µM) | 400 µg/mL (≈ 955 µM) | inactive | 400 µg/mL (≈ 955 µM) |
| COc1cc(CC/C=N/O)cc2cc(-c3ccc4c(c3)OCO4)oc12 | 800 µg/mL (≈ 2360 µM) | inactive | inactive | inactive |
| COc1cc(CCCOC(=O)CN2CCOCC2)cc2cc(-c3ccc4c(c3)OCO4)oc12 | inactive | inactive | 800 µg/mL (≈ 1760 µM) | inactive |
| COc1cc(CC/C=N/NC(N)=O)cc2cc(-c3ccc4c(c3)OCO4)oc12 | 25 µg/mL (≈ 65.6 µM) | 400 µg/mL (≈ 1050 µM) | inactive | inactive |
| COc1cc(CCCOC(C)=O)cc2cc(-c3ccc4c(c3)OCO4)oc12 [EGONOL ACETATE] | 200 µg/mL | inactive | inactive | inactive |
| COc1cc(CC/C=N/OC(=O)c2ccccc2)cc2cc(-c3ccc4c(c3)OCO4)oc12 | 100 µg/mL (≈ 226 µM) | 400 µg/mL (≈ 902 µM) | inactive | inactive |
| COc1cc(CCCOC(=O)CCl)cc2cc(-c3ccc4c(c3)OCO4)oc12 | 100 µg/mL (≈ 248 µM) | inactive | inactive | inactive |
| COc1cc(CC/C=N/NC(N)=S)cc2cc(-c3ccc4c(c3)OCO4)oc12 | 200 µg/mL (≈ 503 µM) | 400 µg/mL (≈ 1010 µM) | inactive | inactive |
| COc1cc(CCCOS(=O)(=O)O)cc2cc(-c3ccc4c(c3)OCO4)oc12 | 50 µg/mL (≈ 123 µM) | 400 µg/mL (≈ 984 µM) | 400 µg/mL (≈ 984 µM) | 400 µg/mL (≈ 984 µM) |
| CCN(CC)CCCc1cc(OC)c2oc(-c3ccc4c(c3)OCO4)cc2c1 | 200 µg/mL (≈ 524 µM) | inactive | inactive | inactive |
| COc1cc(CC/C=N/OC(=O)CCl)cc2cc(-c3ccc4c(c3)OCO4)oc12 | 25 µg/mL (≈ 60.1 µM) | inactive | 800 µg/mL (≈ 1920 µM) | inactive |
| COc1cc(CCC(=O)O)cc2cc(-c3ccc4c(c3)OCO4)oc12 [EGONOIC ACID] | 50 µg/mL (≈ 147 µM) | 800 µg/mL (≈ 2350 µM) | inactive | 200 µg/mL (≈ 588 µM) |
| COc1cc(CCCN2CCOCC2)cc2cc(-c3ccc4c(c3)OCO4)oc12 | 25 µg/mL (≈ 63.2 µM) | inactive | inactive | 200 µg/mL (≈ 506 µM) |
| COc1c([N+](=O)[O-])c(CCCO)cc2c([N+](=O)[O-])c(-c3ccc4c(c3)OCO4)oc12 | 400 µg/mL (≈ 961 µM) | 400 µg/mL (≈ 961 µM) | 400 µg/mL (≈ 961 µM) | 800 µg/mL (≈ 1920 µM) |
| COc1cc(CC/C=C(\C=O)Cc2cc(OC)c3oc(-c4ccc5c(c4)OCO5)cc3c2)cc2cc(-c3ccc4c(c3)OCO4)oc12 | 25 µg/mL (≈ 39.6 µM) | inactive | inactive | 25 µg/mL (≈ 39.6 µM) |
| COc1cc(CC/C=C/C(C)=O)cc2cc(-c3ccc4c(c3)OCO4)oc12 | 200 µg/mL (≈ 549 µM) | inactive | inactive | inactive |
| COc1cc(CCCO)cc2c(N)c(-c3ccc4c(c3)OCO4)oc12 | 800 µg/mL (≈ 2340 µM) | inactive | inactive | inactive |
| COc1cc(CCCCl)cc2c([N+](=O)[O-])c(-c3ccc4c(c3)OCO4)oc12 | 25 µg/mL (≈ 64.1 µM) | inactive | 800 µg/mL (≈ 2050 µM) | inactive |
| COc1cc(CCCO)cc2cc(-c3ccc4c(c3)OCO4)oc12 [EGONOL] | 25 µg/mL (≈ 76.6 µM) | 800 µg/mL (≈ 2450 µM) | 800 µg/mL (≈ 2450 µM) | 800 µg/mL (≈ 2450 µM) |
